Test results reported in ChEMBL document CHEMBL1275556, “High prevalence of plasmid-mediated quinolone resistance genes qnr and aac(6')-Ib-cr in clinical isolates of Enterobacteriaceae from nine teaching hospitals in China” (2008).
In brackets after ≈: the same amount, converted by molar mass.

Key:
[1] = tested on: Escherichia coli; assay: Antimicrobial activity against aac(6')-Ib-cr-negative Escherichia coli PU12T harboring wild-type GyrA, GyrB, ParC and qnrS genes by agar dilution method; format: functional
Summary of the method: (§1)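 MICs were determined by the CLSI agar dilution method (M7-A7) and interpreted against CLSI M100-S17 breakpoints.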

[2] = tested on: Citrobacter freundii; assay: Antimicrobial activity against aac(6')-Ib-cr-positive Citrobacter freundii PU55 harboring GyrA T83I, ParC S80I mutant, wild-type GyrB, qnrA genes by agar dilution method; format: functional; summary of the method: as §1
[3] = tested on: Enterobacter cloacae; assay: Antimicrobial activity against aac(6')-Ib-cr-negative Enterobacter cloacae SH39 harboring GyrA S83I, ParC S80I mutant, wild-type GyrB and qnrA genes by agar dilution method; format: functional
[4] = tested on: Klebsiella pneumoniae; assay: Antimicrobial activity against aac(6')-Ib-cr-negative Klebsiella pneumoniae SY22 harboring GyrA S83I, ParC S80I mutant, wild-type GyrB and qnrS genes by agar dilution method; format: functional; summary of the method: as §1
[5] = tested on: Klebsiella pneumoniae; assay: Antimicrobial activity against aac(6')-Ib-cr-negative Klebsiella pneumoniae SY22T harboring qnrS gene by agar dilution method; format: functional; summary of the method: as §1
[6] = tested on: Klebsiella pneumoniae; assay: Antimicrobial activity against aac(6')-Ib-cr-positive Klebsiella pneumoniae SY26 harboring GyrA S83I, ParC S80I mutant, wild-type GyrB and qnrB genes by agar dilution method; format: functional
Summary of the method: (§2)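 MICs were determined on clinical isolates by CLSI agar dilution (M7-A7) and interpreted against CLSI M100-S17 breakpoints.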

[7] = tested on: Klebsiella pneumoniae; assay: Antimicrobial activity against aac(6')-Ib-cr-positive Klebsiella pneumoniae SY26T harboring wild-type GyrA, ParC, GyrB and qnrB genes by agar dilution method; format: functional
Summary of the method: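 Transconjugants were made by conjugating a qnr/aac(6')-Ib-cr donor with azide-resistant E. coli J53. MICs were read by CLSI agar dilution (M7-A7) and interpreted per M100-S17.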

[8] = tested on: Citrobacter freundii; assay: Antimicrobial activity against aac(6')-Ib-cr-positive Citrobacter freundii TJ15 harboring GyrA T83I, ParC S80I mutant, wild-type GyrB, qnrB genes by agar dilution method; format: functional; summary of the method: as §1
[9] = tested on: Citrobacter freundii; assay: Antimicrobial activity against aac(6')-Ib-cr-positive Citrobacter freundii TJ15T harboring wild-type GyrA, ParC, GyrB genes by agar dilution method; format: functional; summary of the method: as §1
[10] = tested on: Enterobacter cloacae; assay: Antimicrobial activity against aac(6')-Ib-cr-negative Enterobacter cloacae WH42 harboring wild-type GyrA, ParC, GyrB and qnrA genes by agar dilution method; format: functional
[11] = tested on: Enterobacter cloacae; assay: Antimicrobial activity against aac(6')-Ib-cr-negative Enterobacter cloacae WH42T harboring qnrA gene by agar dilution method; format: functional
[12] = tested on: Klebsiella pneumoniae; assay: Antimicrobial activity against aac(6')-Ib-cr-positive Klebsiella pneumoniae WH99 harboring wild-type GyrA, ParC, GyrB and qnrB genes by agar dilution method; format: functional; summary of the method: as §2
[13] = tested on: Klebsiella pneumoniae; assay: Antimicrobial activity against aac(6')-Ib-cr-positive Klebsiella pneumoniae WH99T harboring qnrB gene by agar dilution method; format: functional
Summary of the method: (§3)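 Transconjugants were made by conjugating a qnr/aac(6')-Ib-cr donor with azide-resistant E. coli J53. Selection used Trypticase soy agar with sodium azide 150 µg/ml and sulfamethoxazole 180 µg/ml. […] MICs were read by CLSI agar dilution (M7-A7) and interpreted per M100-S17.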

[14] = tested on: Escherichia coli; assay: Antimicrobial activity against aac(6')-Ib-cr-negative Escherichia coli PU12 harboring GyrA S83L mutant, wild-type GyrB, ParC and qnrS genes by agar dilution method; format: functional; summary of the method: as §1
[15] = tested on: Escherichia coli; assay: Antimicrobial activity against aac(6')-Ib-cr-positive Escherichia coli FJ3 harboring GyrA S83L, ParC S80R mutant, wild-type GyrB and qnrB genes by agar dilution method; format: functional; summary of the method: as §1
[16] = tested on: Escherichia coli; assay: Antimicrobial activity against aac(6')-Ib-cr-positive Escherichia coli FJ3T harboring wild-type GyrA, ParC, GyrB and qnrB genes by agar dilution method
[17] = tested on: Enterobacter cloacae; assay: Antimicrobial activity against aac(6')-Ib-cr-negative Enterobacter cloacae FJ61 harboring GyrA S83I, GyrA D87A, ParC S80I mutant, wild-type GyrB and qnrS genes by agar dilution method; format: functional
[18] = tested on: Enterobacter cloacae; assay: Antimicrobial activity against aac(6')-Ib-cr-positive Enterobacter cloacae FJ63 harboring GyrA S83I, GyrA D87A, ParC S80I mutant, wild-type GyrB and qnrS genes by agar dilution method; format: functional
[19] = tested on: Enterobacter cloacae; assay: Antimicrobial activity against aac(6')-Ib-cr-positive Enterobacter cloacae FJ63T harboring qnrS gene by agar dilution method; format: functional
[20] = tested on: Enterobacter cloacae; assay: Antimicrobial activity against aac(6')-Ib-cr-negative Enterobacter cloacae FJ67 harboring […] and qnrS genes by agar dilution method; format: functional
[21] = tested on: Enterobacter cloacae; assay: Antimicrobial activity against aac(6')-Ib-cr-negative Enterobacter cloacae FJ67T harboring qnrS gene by agar dilution method; format: functional
[22] = tested on: Klebsiella pneumoniae; assay: Antimicrobial activity against aac(6')-Ib-cr-positive Klebsiella pneumoniae GZ40 harboring GyrA S83I, ParC S80I mutant, wild-type GyrB and qnrB genes by agar dilution method; format: functional; summary of the method: as §1
[23] = tested on: Enterobacter cloacae; assay: Antimicrobial activity against aac(6')-Ib-cr-negative Enterobacter cloacae GZ47 harboring qnrB and qnrS genes by agar dilution method; format: functional
[24] = tested on: Enterobacter cloacae; assay: Antimicrobial activity against aac(6')-Ib-cr-negative Enterobacter cloacae GZ47T harboring qnrB gene by agar dilution method; format: functional
[25] = tested on: Enterobacter cloacae; assay: Antimicrobial activity against aac(6')-Ib-cr-negative Enterobacter cloacae GZ51 harboring qnrA gene by agar dilution method; format: functional
[26] = tested on: Enterobacter cloacae; assay: Antimicrobial activity against aac(6')-Ib-cr-negative Enterobacter cloacae GZ51T harboring qnrA gene by agar dilution method; format: functional
[27] = tested on: Citrobacter freundii; assay: Antimicrobial activity against aac(6')-Ib-cr-positive Citrobacter freundii JN1 harboring GyrA T83I, ParC S80I mutant, wild-type GyrB and qnrA genes by agar dilution method; format: functional; summary of the method: as §1
[28] = tested on: Citrobacter freundii; assay: Antimicrobial activity against aac(6')-Ib-cr-positive Citrobacter freundii JN1T by agar dilution method; format: functional; summary of the method: as §1
[29] = tested on: Klebsiella pneumoniae; assay: Antimicrobial activity against aac(6')-Ib-cr-positive Klebsiella pneumoniae JN132 harboring GyrA S83I, ParC S80I mutant, wild-type GyrB and qnrB genes by agar dilution method; format: functional; summary of the method: as §2
[30] = tested on: Klebsiella pneumoniae; assay: Antimicrobial activity against aac(6')-Ib-cr-positive Klebsiella pneumoniae JN132T harboring qnrB gene by agar dilution method; format: functional; summary of the method: as §3
[31] = tested on: Klebsiella pneumoniae; assay: Antimicrobial activity against aac(6')-Ib-cr-positive Klebsiella pneumoniae JN41 harboring GyrA S83I, ParC S80I mutant, wild-type GyrB and qnrB genes by agar dilution method; format: functional; summary of the method: as §2
[32] = tested on: Klebsiella pneumoniae; assay: Antimicrobial activity against aac(6')-Ib-cr-positive Klebsiella pneumoniae JN41T harboring qnrB gene by agar dilution method; format: functional; summary of the method: as §3
[33] = tested on: Citrobacter freundii; assay: Antimicrobial activity against aac(6')-Ib-cr-negative Citrobacter freundii JN64 harboring GyrA T83I, wild-type ParC, GyrB and qnrA genes by agar dilution method; format: functional; summary of the method: as §1
[34] = tested on: Citrobacter freundii; assay: Antimicrobial activity against aac(6')-Ib-cr-negative Citrobacter freundii JN64T harboring qnrA gene by agar dilution method; format: functional; summary of the method: as §1
[35] = tested on: Citrobacter freundii; assay: Antimicrobial activity against aac(6')-Ib-cr-positive Citrobacter freundii JS33 harboring GyrA T83I mutant, wild-type ParC, GyrB, qnrA and qnrB genes by agar dilution method; format: functional; summary of the method: as §1
[36] = tested on: Citrobacter freundii; assay: Antimicrobial activity against aac(6')-Ib-cr-positive Citrobacter freundii PU55T harboring wild-type GyrA, ParC, GyrB and qnrA genes by agar dilution method
[37] = tested on: Enterobacter cloacae; assay: Antimicrobial activity against aac(6')-Ib-cr-negative Enterobacter cloacae SH39T harboring qnrA gene by agar dilution method; format: functional
[38] = tested on: Enterobacter cloacae; assay: Antimicrobial activity against aac(6')-Ib-cr-negative Enterobacter cloacae FJ61T harboring qnrS gene by agar dilution method; format: functional
[39] = tested on: Klebsiella pneumoniae; assay: Antimicrobial activity against aac(6')-Ib-cr-positive Klebsiella pneumoniae GZ40T harboring qnrB gene by agar dilution method
[40] = tested on: Citrobacter freundii; assay: Antimicrobial activity against aac(6')-Ib-cr-positive Citrobacter freundii JS33T harboring qnrA gene by agar dilution method; format: functional; summary of the method: as §1

SMILES	MIC [2] [µg/mL]	MIC [3] [µg/mL]	MIC [4] [µg/mL]	MIC [5] [µg/mL]	MIC [6] [µg/mL]	MIC [7] [µg/mL]	MIC [8] [µg/mL]	MIC [9] [µg/mL]	MIC [10] [µg/mL]	MIC [11] [µg/mL]	MIC [13] [µg/mL]	MIC [22] [µg/mL]	MIC [27] [µg/mL]	MIC [28] [µg/mL]	MIC [29] [µg/mL]	MIC [30] [µg/mL]	MIC [31] [µg/mL]	MIC [32] [µg/mL]	MIC [33] [µg/mL]	MIC [35] [µg/mL]	other results
CC(C)(O/N=C(\C(=O)N[C@@H]1C(=O)N2C(C(=O)[O-])=C(C[n+]3ccccc3)CS[C@H]12)c1csc(N)n1)C(=O)O [CEFTAZIDIME]	64 (≈ 117 µM)	2 (≈ 3.66 µM)	4 (≈ 7.32 µM)	1 (≈ 1.83 µM)	256 (≈ 468 µM)	16 (≈ 29.3 µM)	4 (≈ 7.32 µM)	2 (≈ 3.66 µM)	256 (≈ 468 µM)	16 (≈ 29.3 µM)	4 (≈ 7.32 µM)	256 (≈ 468 µM)	64 (≈ 117 µM)	1 (≈ 1.83 µM)	32 (≈ 58.5 µM)	32 (≈ 58.5 µM)	2 (≈ 3.66 µM)	1 (≈ 1.83 µM)	64 (≈ 117 µM)	16 (≈ 29.3 µM)	MIC [1]: 1 µg/mL (≈ 1.83 µM); MIC [12]: 16 µg/mL (≈ 29.3 µM); MIC [14]: 4 µg/mL (≈ 7.32 µM); MIC [15]: 4 µg/mL (≈ 7.32 µM); MIC [16]: 2 µg/mL (≈ 3.66 µM); MIC [17]: 16 µg/mL (≈ 29.3 µM); MIC [18]: 128 µg/mL (≈ 234 µM); MIC [19]: 4 µg/mL (≈ 7.32 µM); MIC [20]: 4 µg/mL (≈ 7.32 µM); MIC [21]: 4 µg/mL (≈ 7.32 µM); MIC [23]: 128 µg/mL (≈ 234 µM); MIC [24]: 2 µg/mL (≈ 3.66 µM); MIC [25]: 64 µg/mL (≈ 117 µM); MIC [26]: 32 µg/mL (≈ 58.5 µM); MIC [34]: 2 µg/mL (≈ 3.66 µM)
C[C@H]1COc2c(N3CCN(C)CC3)c(F)cc3c(=O)c(C(=O)O)cn1c23.C[C@H]1COc2c(N3CCN(C)CC3)c(F)cc3c(=O)c(C(=O)O)cn1c23.O [LEVOFLOXACIN]	32	32	> 32		32	0.25	4	0.5	2	0.25	0.25	> 32	16	0.25	8	0.25	> 32	0.25	8	2	MIC [36]: 0.25 µg/mL; MIC [37]: 0.5 µg/mL; MIC [14]: 4 µg/mL; MIC [15]: 4 µg/mL; MIC [16]: 0.25 µg/mL; MIC [17]: > 32 µg/mL; MIC [38]: 0.5 µg/mL; MIC [18]: > 32 µg/mL; MIC [19]: 0.5 µg/mL; MIC [20]: 8 µg/mL; MIC [21]: 1 µg/mL; MIC [39]: 0.25 µg/mL; MIC [23]: 2 µg/mL; MIC [24]: 0.25 µg/mL; MIC [25]: 0.5 µg/mL; MIC [26]: 0.25 µg/mL; MIC [34]: 0.5 µg/mL; MIC [40]: 0.25 µg/mL
O=C(O)c1cn(C2CC2)c2cc(N3CCNCC3)c(F)cc2c1=O [CIPROFLOXACIN]	> 32		> 32	0.5 (≈ 1.51 µM)	> 32	0.5 (≈ 1.51 µM)	16 (≈ 48.3 µM)				1 (≈ 3.02 µM)	> 32	> 32	1 (≈ 3.02 µM)	> 32	1 (≈ 3.02 µM)	> 32	0.5 (≈ 1.51 µM)	8 (≈ 24.1 µM)	4 (≈ 12.1 µM)	MIC [36]: 1 µg/mL (≈ 3.02 µM); MIC [12]: 2 µg/mL (≈ 6.04 µM); MIC [39]: 1 µg/mL (≈ 3.02 µM); MIC [40]: 0.5 µg/mL (≈ 1.51 µM)
